These results are taken from the array DNA melting data of Ke et al. (doi:10.1101/2024.01.08.574731).

A short description of series [1]: folding enthalpy; higher = less favourable; fluorescence melt of hairpins on a sequencing array, two-state fit. The following applies: sodium 0.088 M. The essentials: (§1)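 Library hairpins on a sequenced MiSeq flow cell carried annealed Cy3 and quencher oligos, and their Cy3 fluorescence was imaged in 50 mM Na-HEPES pH 8.0 with 25 mM NaCl, in 2.5 °C steps up to 60 °C. Signals were normalised to Cy3 before quenching and to control constructs. Melting temperature and folding enthalpy were obtained from bootstrapped two-state fits, combined by inverse-variance weighting across four replicates, and the fitted temperatures were then raised by 9.35 °C to match UV melts.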

Series [2] can be described thus: melting temperature; fluorescence melt of hairpins on a sequencing array, two-state fit, raised by 9.35 °C to match UV melts. The following applies: sodium 0.088 M. The essentials: as §1

Consider GTGTAACGAAAGTTCCAC (((.(((....))).))), for which, in series [1], the folding enthalpy was -22.6 kcal/mol. Further, the Tm in series [2] is 38.9 °C.

Take GTGTACACGAAAGTGCAC (((..(((....)))))): in series [1], the folding enthalpy was -19 kcal/mol. Further, the Tm in series [2] worked out at 47.1 °C.

Regarding GTGTACCGAAAGGTTCAC (((.(((....))).))), the folding enthalpy in series [1] is -35.8 kcal/mol. The Tm in series [2] was 53.1 °C.

Consider GTGTACGAAAGTACAC ((((((....)))))), for which, in series [1], the folding enthalpy is -29.7 kcal/mol. Moreover, the Tm in series [2] is 69.1 °C.

Consider GTGTACGAAAGTACCAC ((((((....))).))), for which the folding enthalpy in series [1] was -13.3 kcal/mol. For the same sequence, the Tm in series [2] came to 44.4 °C.

In the case of GTGTACGAAAGTACCCAC ((((((....)))..))), the folding enthalpy in series [1] is -10.3 kcal/mol. For the same sequence, in series [2], the Tm turned out to be 31.9 °C.

For the sequence GTGTACGAAAGTACTCAC ((((((....)))..))), the folding enthalpy in series [1] was -11.4 kcal/mol. In series [2], the Tm was 35.7 °C.

On to GTGTACGAAAGTATCAC ((((((....))).))), for which the folding enthalpy in series [1] is -22.8 kcal/mol. Also, in series [2], the Tm came out at 43.6 °C.

Take GTGTACGCGAAAGCGCAC (((..(((....)))))): the folding enthalpy in series [1] is -16.7 kcal/mol. Moreover, the Tm in series [2] stood at 48.9 °C.

GTGTACGGAAACACACAC ((((..(....)..)))): the folding enthalpy in series [1] was -12.6 kcal/mol. The Tm in series [2] came to 31.9 °C.

For the sequence GTGTACTCGAAAGAGCAC (((..(((....)))))), the folding enthalpy in series [1] is -21.8 kcal/mol. Further, the Tm in series [2] worked out at 43.5 °C.

As for GTGTAGCCGAAAGGCCAC (((..(((....)))))), the folding enthalpy in series [1] was -17.3 kcal/mol. Further, the Tm in series [2] was 47 °C.

For the sequence GTGTAGCGAAAGCTGCAC (((.(((....))).))), the folding enthalpy in series [1] was -36.6 kcal/mol. For the same sequence, the Tm in series [2] stood at 63.9 °C.

As for GTGTAGGGAAACCTACGC (.(((((....))))).), in series [1], the folding enthalpy is -17.9 kcal/mol. Besides, in series [2], the Tm turned out to be 50 °C.

For GTGTATGGAAACATACGC (.(((((....))))).), the folding enthalpy in series [1] is -20.1 kcal/mol. For the same sequence, in series [2], the Tm worked out at 48.5 °C.

Take GTGTATGGAAACATATGC (..((((....))))..): the folding enthalpy in series [1] is -24.1 kcal/mol. Also, the Tm in series [2] is 30.7 °C.

As to GTGTCACGAAAGTGCCAC (((.(((....))).))), the folding enthalpy in series [1] is -51.5 kcal/mol. Also, the Tm in series [2] was found to be 52.2 °C.

For GTGTCAGGAAACTAACAC ((((.((....)).)))), the folding enthalpy in series [1] is -20.3 kcal/mol. In series [2], the Tm worked out at 33.5 °C.

For the sequence GTGTCAGGAAACTGACGC (.(((((....))))).), the folding enthalpy in series [1] was -40.5 kcal/mol. Further, the Tm in series [2] worked out at 55.4 °C.

Take GTGTCAGGAAACTGATAC ((.((((....)))).)): the folding enthalpy in series [1] is -29.4 kcal/mol. Further, the Tm in series [2] came out at 45.8 °C.

Take GTGTCAGGAAACTGATGC (..((((....))))..): the folding enthalpy in series [1] was -21.1 kcal/mol. The Tm in series [2] amounted to 38.3 °C.

In the case of GTGTCAGGAAACTGGTAC ((..(((....)))..)), the folding enthalpy in series [1] was -17.6 kcal/mol. Besides, the Tm in series [2] was 31.8 °C.

For the sequence GTGTCCGAAAGGACCCAC ((((((....)))..))), the folding enthalpy in series [1] was -8.57 kcal/mol. In addition, in series [2], the Tm is 38.5 °C.

As to GTGTCCGGAAACAGACAC (((((.(....).))))), the folding enthalpy in series [1] was -30.1 kcal/mol. The Tm in series [2] stood at 44.9 °C.

Turning to GTGTCCGGAAACGGGCAC (((.(((....))).))), in series [1], the folding enthalpy is -32.4 kcal/mol. In addition, the Tm in series [2] amounted to 62.4 °C.

Regarding GTGTCCTCGAAAGAGCAC (((..(((....)))))), the folding enthalpy in series [1] was -14.5 kcal/mol. For the same sequence, the Tm in series [2] was found to be 36 °C.

In the case of GTGTCGGGAAACCAACAC ((((.((....)).)))), the folding enthalpy in series [1] is -33.7 kcal/mol. The Tm in series [2] was determined as 42.9 °C.

Consider GTGTCGGGAAACCGACGC (.(((((....))))).), for which, in series [1], the folding enthalpy is -19.8 kcal/mol. In addition, the Tm in series [2] came to 60.5 °C.

As for GTGTCGGGAAACCGGTAC ((..(((....)))..)), the folding enthalpy in series [1] was -22.7 kcal/mol. Further, in series [2], the Tm was determined as 37.6 °C.

On to GTGTCGGGAAACTGGCAC (((.(.(....).).))), for which the folding enthalpy in series [1] is -29.2 kcal/mol. The Tm in series [2] was 45.9 °C.
